# Rows were chosen to be rich in hits. Some 1.2% of all compounds tested hit in one or more screens of this group.
# APOBEC3A inh: blocks human APOBEC3A ssDNA deamination; P31941; recombinant A3A, FAM/TAMRA ssDNA deamination fluorescence; inhibition, % at 20 µM; 330,000 compounds, 0.41% hits; AID 493011;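 active = at least 40% inhibition at 20 µM here, with at most 30% in a related deaminase screen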;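 also: plate controls were A3A with DMSO for no effect and wells lacking A3A enzyme for full effect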
# Target sequence (P31941 whole entry, looked up): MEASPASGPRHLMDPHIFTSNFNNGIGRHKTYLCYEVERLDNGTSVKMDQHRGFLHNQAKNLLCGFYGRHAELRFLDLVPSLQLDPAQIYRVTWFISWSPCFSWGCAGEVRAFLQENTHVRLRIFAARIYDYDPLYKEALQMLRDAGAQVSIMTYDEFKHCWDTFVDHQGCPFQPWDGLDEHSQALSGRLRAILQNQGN
# ABHD5 PLIN5 PPI: blocks binding of human ABHD5 to perilipin-5. Split G. princeps luciferase complementation, luminescence, 4 h. inhibition, % at 4 µM. 360,000 compounds, 0.78% hits;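 active = inhibition above the mean inhibition across every tested compound plus 3 SD, cut at about 22% in these data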;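 also: 0% = DMSO only wells and the 100% control is not disclosed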
# APOBEC3G inh: APOBEC3G (human) deaminase inhibition; Q9HC16; recombinant A3G, ssDNA deamination FAM/TAMRA fluorescence; inhibition, % at 20 µM; 330,000 compounds, 0.28% hits; AID 493012;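 active = inhibition of at least 40% at 20 µM, with no more than 30% in the related APOBEC3A deaminase screen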;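 also: plate controls were DMSO wells with A3G for no effect and wells lacking A3G enzyme for full effect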
# FN deposition inh: fibronectin deposition inhibition; AH1F fibroblasts, Alexa488-fibronectin deposition fluorescence, overnight; inhibition, % at 12.6 µM; 350,000 compounds, 0.086% hits;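 active = mean inhibition across replicates of 30% or more, regardless of how many single replicates reach that level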;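 also: positive control wells lacked labelled fibronectin entirely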
#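 Material: AH1F fibroblasts assembling fluorescent fibronectin matrix; amount: 10000 AH1F cells/well; medium: DMEM, 2% serum; reagent: Alexa488-fibronectin, 24 nM final in well; dosing: single compound dose, delivered by pin transfer; incubation: 1 h adhesion, overnight exposure; detection: fluorescence after three HBSS washes, excitation 485 nm, emission 525 nm; measure: fibronectin deposition inhibition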
# ABHD5-PLIN5 conf: ABHD5-PLIN5 interaction inhibition, confirmed; shares compounds with ABHD5 PLIN5 PPI; biochemical ABHD5-PLIN5 interaction, luminescence; inhibition, % at 4 µM; 2,200 compounds, 67% hits; AID 651612; in the data active = inhibition above about 23%;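 also: 0% = DMSO vehicle wells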
# HNF4 split-luc: HNF4 split-luciferase signal hit, counter-screen; shares compounds with ABHD5 PLIN5 PPI; HNF4 dimerization, luminescence, biochemical; inhibition, % at 4 µM; 2,200 compounds, 77% hits; AID 651674;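 active = mean inhibition across replicate wells exceeding the computed hit threshold, cut at about 13% in these data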;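 also: light from luciferase halves that rejoin when HNF4 fusion proteins dimerize; 0% = DMSO only wells and the 100% control is not given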
# Target sequence (P41235 whole entry, looked up, the tested form may be a part): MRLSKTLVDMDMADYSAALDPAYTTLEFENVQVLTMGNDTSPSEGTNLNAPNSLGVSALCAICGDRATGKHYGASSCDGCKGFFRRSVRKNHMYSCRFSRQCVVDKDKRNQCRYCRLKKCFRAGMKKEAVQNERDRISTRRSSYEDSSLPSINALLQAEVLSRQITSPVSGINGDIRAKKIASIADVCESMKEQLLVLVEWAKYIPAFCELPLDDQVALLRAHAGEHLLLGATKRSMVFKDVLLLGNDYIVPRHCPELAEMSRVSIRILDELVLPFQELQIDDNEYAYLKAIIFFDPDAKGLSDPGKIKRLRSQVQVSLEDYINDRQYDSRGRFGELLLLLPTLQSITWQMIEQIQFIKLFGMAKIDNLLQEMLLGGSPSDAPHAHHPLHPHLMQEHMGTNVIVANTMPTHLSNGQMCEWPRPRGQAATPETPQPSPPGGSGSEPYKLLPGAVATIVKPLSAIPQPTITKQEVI
# * hit, by the source's call; x = not tested or not shown.
SMILES,APOBEC3A inh,ABHD5 PLIN5 PPI,APOBEC3G inh,FN deposition inh,ABHD5-PLIN5 conf,HNF4 split-luc
COc1ccccc1CNc1nc(NCc2ccc3occc3c2)c2sccc2n1,x,23.9*,x,-10.3,7.7,15.7*
Clc1cccc(Cc2c(-c3cccc(Br)c3)nc3ccc(Cl)cn23)c1,x,-1.2,x,-0.1,x,x
O=C(NCCCc1ccccc1)c1ccc([N+](=O)[O-])cc1Cl,-4.1,4.5,-6.7,5.7,x,x
O=C1[C@H](Cc2ccc(C(F)(F)F)cc2)CCn2cc(nn2)COC[C@@H]2CCCCN12,x,x,x,7.2,x,x
Cn1c(N=Nc2ccc(N3CCOCC3)cc2)[n+](C)c2ccccc21,x,24.4*,x,1.2,20.9,39.1*
CCC(=O)N(C)C[C@H]1Oc2ncc(C3=CCCC3)cc2C(=O)N([C@H](C)CO)C[C@@H]1C,x,x,x,-1.5,x,x
C[C@@H]1CN([C@H](C)CO)C(=O)c2cc(NC(=O)Nc3ccc(F)cc3)ccc2O[C@@H](C)CCCCO[C@H]1CN(C)C(=O)Nc1ccc(F)cc1,x,x,x,9.7,x,x
CCN(CC)c1ccc(C(=C2C=CC(=[N+](CC)CC)C=C2)c2ccc(N(CC)CC)cc2)cc1,x,64.4*,x,60.4*,57.8*,58.4*
O=C(O)CCc1ccc(-c2ccccc2)o1,6.0,37.9*,16.3,-4.0,23.7*,48.1*
CC(C)NC[C@H]1[C@H](c2ccc(C3=CCCCC3)cc2)[C@@H](CO)N1C(=O)NC(C)C,x,x,x,17.6,x,x
CC1CCCCN1CCCNC(=O)c1ccc2c(c1)NC(=O)CN2C (configuration not stated),x,10.3,x,3.4,x,x
Cc1cc2oc(=O)sc2cc1NS(=O)(=O)c1ccccc1,-2.6,38.8*,-11.2,-15.2,-71.9,-26.6
O=C(O)c1ccc2nc(-c3ccco3)c(-c3ccco3)nc2c1,97.4,26.9*,84.5,4.5,82.2*,94.0*
C=CC(=O)N1c2ccccc2Sc2ccc(NC(=O)OCC)cc21,-10.8,30.4*,-1.2,x,61.5*,29.4*
O=S(=O)(Nc1ccc(C(O)(C(F)(F)F)C(F)(F)F)cc1)c1ccc(Cl)c2nonc12,x,42.0*,x,x,51.4*,47.7*
CCN1CCN(c2ccc(S(=O)(=O)N3CCOCC3)cc2NC(=O)c2ccc(C)c(C)c2)CC1,24.2,9.6,-5.8,6.1,x,x
CC1=C(C)CC(C(=O)N2CCN(C/C=C/c3ccccc3)CC2)C(C(=O)O)C1 (configuration not stated),-2.0,2.3,-5.9,-0.9,x,x
Cc1cc(O)c(-c2cc(O)c(C)cc2O)cc1O,-2.1,43.6*,85.5*,36.8*,37.4*,86.6*
C[C@H](CO)N1C[C@H](C)[C@@H](CN(C)CC2CC2)Oc2cc(C#CC3(O)CCCC3)ccc2S1(=O)=O,x,x,x,-0.1,x,x
CO[C@H]1CN(C)C(=O)c2ccc(NS(=O)(=O)c3ccccc3)cc2OC[C@H](C)NC[C@H]1C,x,x,x,-5.8,x,x
Cc1ccc2c(c1)C(=O)C(=O)N2Cc1ccc(C(F)(F)F)cc1,-2.7,41.6*,-8.5,-7.8,35.6*,39.7*
O=C(C[C@H]1CC[C@@H]2[C@H](COC[C@H](O)CN2C(=O)c2ccccc2)O1)N1CCOCC1,x,x,x,-1.4,x,x
Cc1ccc(C2Nc3ccc4ccccc4c3C3=C2C(=O)CC(C)(C)C3)o1 (configuration not stated),-1.1,29.6*,-4.0,x,4.1,7.3
O=C1/C(=C/c2ccncc2)CCC/C1=C\c1ccncc1,x,99.4*,x,1.3,104.1*,109.2*
C[C@H](CO)N1C[C@H](C)[C@H](CN(C)Cc2ccncc2)Oc2ccc(NS(=O)(=O)c3ccc(Cl)cc3)cc2CC1=O,x,x,x,2.3,x,x
SMILES,APOBEC3A inh,ABHD5 PLIN5 PPI,APOBEC3G inh,FN deposition inh,ABHD5-PLIN5 conf,HNF4 split-luc
CCc1ccc2c(c1)/C(=C/C(=O)c1cccs1)C(=O)N2,0.5,83.3*,-5.1,8.9,90.2*,96.1*
COc1cc(/C=C/C(=O)c2ccc(Cl)s2)cc(OC)c1O,5.1,38.1*,1.9,x,74.3*,38.0*
CC(C)(C)C(=O)/C(=C/c1ccncc1)n1cncn1,-0.4,28.8*,-5.9,11.4,51.1*,47.5*
CC1(C)Cc2c(c(-c3ccco3)nc3sc4c(NCCCO)ncnc4c23)CO1,2.1,32.8*,3.0,12.2,20.4,23.0*
Cc1oc(=O)c(NC(=O)c2ccc(Cl)cc2)cc1C(=O)c1ccccc1,1.3,46.4*,1.9,5.4,10.9,95.0*
O=S(=O)(Nc1ccc(Br)cc1)c1cccc2nonc12,2.3,1.5,3.2,4.5,x,x
CC(=O)C(=Cc1ccc(Cl)cc1)C(=O)c1ccccc1,x,85.2*,x,-11.2,102.3*,97.9*
Cc1noc(C)c1S(=O)(=O)N(C)C[C@@H]1Oc2ccc(NC(=O)Nc3ccc(C(F)(F)F)cc3)cc2CC(=O)N([C@@H](C)CO)C[C@H]1C,x,x,x,-18.8,x,x
CCOc1cc(/C=C\[N+](=O)[O-])ccc1OCC(=O)N1CCOCC1,-5.2,29.0*,-8.0,-8.8,69.6*,69.9*
CCc1nc2c(sc3nc4c(cc32)COC(C)(C)C4)c(=O)n1Cc1ccco1,0.8,28.4*,-2.8,x,20.9,35.6*
COc1ccc(CC(=O)n2[nH]c(=O)cc(C)c2=O)cc1OC,-4.7,41.8*,-7.6,1.0,64.6*,86.6*
O=C(CC(Nc1ccc(Cl)cc1Cl)C(=O)O)c1ccccc1 (configuration not stated),-0.8,77.9*,-1.6,-3.0,15.9,80.2*
COc1ccc(/C=C/C(=O)c2ccc(Cl)s2)cc1O,-2.0,42.0*,-5.6,x,54.5*,42.7*
CO[C@@H]1CN(C)C(=O)c2cc(NC(C)=O)ccc2OC[C@@H](C)N(Cc2ccccc2F)C[C@@H]1C,x,x,x,4.7,x,x
CCOc1ccc(C(CN2CCOCC2)C(C)=O)cc1OC (configuration not stated),x,33.6*,x,13.3,12.3,57.4*
CC(C(c1ccc2c(c1)OCO2)c1c(N)n(C)c(=O)n(C)c1=O)[N+](=O)[O-] (configuration not stated),-3.3,33.0*,-8.6,-1.5,6.0,11.8
CCn1c2ccccc2c2cc(NC(C)=O)ccc21,-3.8,-1.3,-3.3,x,x,x
Cn1ccnc1Sc1cc(NCCCO)c([N+](=O)[O-])c2nonc12,-3.4,25.9*,-8.1,x,29.4*,94.6*
Fc1cccc(Cc2c(-c3ccco3)nc3c(Cl)cc(C(F)(F)F)cn23)c1,x,52.6*,x,-1.0,69.9*,83.2*
O=C(N/N=C/C(Br)=C/c1ccccc1)C(O)c1ccccc1 (configuration not stated),-3.4,25.5*,-11.0,9.7,3.0,33.6*
CCCCCCCCCCCCCCCC[n+]1ccc(/C=N/O)cc1,2.2,30.6*,3.8,x,11.0,7.2
O=C1CCCC[C@@H](O)[C@H](O)C[C@H](c2ccccc2)O1,x,-4.9,x,6.7,x,x
C[C@@H]1C[C@@H]2OC(=O)[C@]3(C)[C@H]2[C@@H](OC3(C)O)[C@]2(C)C(=O)C=C[C@H]12 (some centres not stated),1.3,7.3,2.5,7.7,x,x
C/C=C/c1cccc(-c2nc(C(=O)NCc3ccncc3)cc3c2[C@@H](CCO)N([S@](=O)C(C)(C)C)C3)c1,x,x,x,7.8,x,x
O=C(c1cc(-c2ccc(F)cc2)nc2ccccc12)N1CCC1,0.0,-6.3,0.3,2.9,x,x

# High-throughput results (PubChem BioAssay)
